Measured values published in ChEMBL document CHEMBL1154461, “6-Substituted 2-oxo-2H-1-benzopyran-3-carboxylic acid derivatives in a new approach of the treatment of cancer cell invasion and metastasis” (2008).

How the values were obtained:
HT-1080 [1] = test: Antiinvasive activity in human HT1080 cells assessed as number of cells migrated at 1 uM after 48 hrs by Boyden chamber invasion assay
HT-1080 [2] = test: Antiinvasive activity in human HT1080 cells assessed as number of cells migrated at 10 uM after 24 hrs by Boyden chamber invasion assay; type: functional; conditions: in the assay text read “after 48 hrs” for “after 24 hrs”
Method in brief: (§1)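 HT 1080 cells, harvested at 70–80% confluence, were seeded at 6×10⁴ cells per filter in serum-free DMEM with BSA. Transwell filters were coated with human placental type IV collagen. Chambers were incubated 48 h at 37 °C, with media renewed at 24 h. Lower-surface cells were fixed, Giemsa-stained and counted by light microscopy. Results are % of untreated control migration, mean ± s.d., n=3.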

HT-1080 [3] = test: Antiinvasive activity in human HT1080 cells assessed as number of cells migrated at 0.1 uM after 24 hrs by Boyden chamber invasion assay; type: functional; conditions: in the assay text read “after 48 hrs” for “after 24 hrs”
Method in brief: as §1

HT-1080 [4] = test: Antiinvasive activity in human HT1080 cells assessed as number of cells migrated at 10 uM after 48 hrs by Boyden chamber invasion assay
HT-1080 [5] = test: Antiinvasive activity in human HT1080 cells assessed as number of cells migrated at 0.1 uM after 48 hrs by Boyden chamber invasion assay

| Structure (SMILES) | Cells migrated (HT-1080 [1]) [%] | Activity (HT-1080 [2]) [%] | Activity (HT-1080 [3]) [%] | Activity (HT-1080 [4]) [%] | Activity (HT-1080 [5]) [%] |
| --- | --- | --- | --- | --- | --- |
| O=C(Oc1cccc(Cl)c1)c1cc2ccccc2oc1=O | 45.5 | 35.65 | 52.4 |  |  |
| CC(=O)OCc1ccc2oc(=O)c(C(=O)Oc3cccc(Cl)c3)cc2c1 | 49.11 | 6.17 | 95.2 |  |  |
| O=C(Oc1cccc(Cl)c1)c1cc2cc(CCl)ccc2oc1=O | 79.76 | 67 | 98.35 |  |  |
| Cc1ccc2oc(=O)c(C(=O)Oc3cccc(Cl)c3)cc2c1 | 52.49 | 27.62 | 81.5 |  |  |
| CC(=O)NCc1ccc2oc(=O)c(C(=O)Oc3ccccc3)cc2c1 | 63.45 |  |  |  |  |
| CC(=O)OCc1ccc2oc(=O)c(C(=O)N(C)c3ccccc3Cl)cc2c1 | 62.78 |  |  |  |  |
| CC(=O)OCc1ccc2oc(=O)c(C(=O)N(C)c3cccc(Cl)c3)cc2c1 | 82.56 |  |  |  |  |
| CCC(=O)OCc1ccc2oc(=O)c(C(=O)Oc3cccc(Br)c3)cc2c1 | 40.23 | 21.32 | 84.36 |  |  |
| CCCC(=O)OCc1ccc2oc(=O)c(C(=O)Oc3cccc(Br)c3)cc2c1 | 50.47 |  | 88.55 | 24.67 |  |
| CC(=O)OCc1ccc2oc(=O)c(C(=O)Sc3cccc(Cl)c3)cc2c1 | 65.84 | 61.86 | 76.54 |  |  |
| CC(=O)OCc1ccc2oc(=O)c(C(=O)Sc3cccc(Br)c3)cc2c1 | 70.86 | 67.84 | 79.58 |  |  |
| CC(=O)OCc1ccc2oc(=O)c(C(=O)Nc3cccc(Cl)c3)cc2c1 | 66.85 | 42.75 | 79.55 |  |  |
| O=C1NC(=O)C(c2ccc(-c3ccccc3)cc2)(N2CCN(c3ccc([N+](=O)[O-])cc3)CC2)C(=O)N1 | 41.6 |  |  |  |  |
| Cl.NCc1ccc2oc(=O)c(C(=O)Oc3cccc(F)c3)cc2c1 | 45.25 |  |  |  |  |
| CC(C)(C)C(=O)OCc1ccc2oc(=O)c(C(=O)Oc3cccc(Br)c3)cc2c1 | 48.21 | 23.64 |  |  | 65.24 |
| O=C(Oc1ccccc1)c1cc2cc([N+](=O)[O-])ccc2oc1=O | 76.68 |  |  |  |  |
| O=C(Oc1cccc(F)c1)c1cc2cc([N+](=O)[O-])ccc2oc1=O | 53.56 |  |  |  |  |
| O=C(Oc1cccc(Cl)c1)c1cc2cc([N+](=O)[O-])ccc2oc1=O | 65.78 |  |  |  |  |

| Structure (SMILES) | Cells migrated (HT-1080 [1]) [%] | Activity (HT-1080 [2]) [%] | Activity (HT-1080 [3]) [%] | Activity (HT-1080 [4]) [%] | Activity (HT-1080 [5]) [%] |
| --- | --- | --- | --- | --- | --- |
| CC(=O)NCc1ccc2oc(=O)c(C(=O)Oc3cccc(Br)c3)cc2c1 | 36.94 | 27.14 | 34.38 |  |  |
| CC(=O)NCc1ccc2oc(=O)c(C(=O)Oc3cccc(I)c3)cc2c1 | 23.47 |  |  |  |  |
| CC(=O)NCc1ccc2oc(=O)c(C(=O)Oc3cccc(Cl)c3)cc2c1 | 36.58 |  |  |  |  |
| CC(=O)OCc1ccc2oc(=O)c(C(=O)Oc3cccc(Br)c3)cc2c1 | 21.81 | 11.77 | 39.47 |  |  |
| CC(C)CC(C(=O)N(C)C(Cc1ccccc1)C(=O)O)C(CSc1ccccc1)C(=O)NO (configuration not stated) | 38.45 |  |  |  |  |
| CCCCC(=O)OCc1ccc2oc(=O)c(C(=O)Oc3cccc(Br)c3)cc2c1 | 63.25 | 32.26 | 92.36 |  |  |
| CCCCCCC(=O)OCc1ccc2oc(=O)c(C(=O)Oc3cccc(Br)c3)cc2c1 | 55.56 | 35.96 | 89.36 |  |  |
| Cl.NCc1ccc2oc(=O)c(C(=O)Oc3cccc(Br)c3)cc2c1 | 79.25 | 63.58 | 88.26 |  |  |
| O=C(Oc1cccc(Br)c1)c1cc2cc([N+](=O)[O-])ccc2oc1=O | 35.22 |  |  |  |  |
| Cl.NCc1ccc2oc(=O)c(C(=O)Oc3ccccc3)cc2c1 | 85.53 |  |  |  |  |
| CC(=O)NCc1ccc2oc(=O)c(C(=O)Oc3cccc(F)c3)cc2c1 | 65.58 |  |  |  |  |
| CC(=O)OCc1ccc2oc(=O)c(C(=O)N(C)c3ccc(Cl)cc3)cc2c1 | 98.56 |  |  |  |  |
| Cl.NCc1ccc2oc(=O)c(C(=O)Oc3cccc(Cl)c3)cc2c1 | 86.56 |  |  |  |  |
| Cl.NCc1ccc2oc(=O)c(C(=O)Oc3cccc(I)c3)cc2c1 | 25.34 |  |  |  |  |
| CC(=O)OCc1ccc2oc(=O)c(C(=O)Sc3ccccc3)cc2c1 | 83.45 | 73.84 | 89.45 |  |  |
| O=C(Oc1cccc(I)c1)c1cc2cc([N+](=O)[O-])ccc2oc1=O | 63.58 |  |  |  |  |
| CC(C)C(=O)OCc1ccc2oc(=O)c(C(=O)Oc3cccc(Br)c3)cc2c1 | 37.8 | 21.07 | 54.36 |  |  |
| CCCCCC(=O)OCc1ccc2oc(=O)c(C(=O)Oc3cccc(Br)c3)cc2c1 | 59.32 | 33.94 | 94.25 |  |  |
